Cytotoxicity data for 71 compounds are collected here from ChEMBL document CHEMBL4513216, “Probing the Open Global Health Chemical Diversity Library for Multistage-Active Starting Points for Next-Generation Antimalarials” (ACS Infect Dis, 2020).

This series is described as follows: Toxicity liver stage against HepG2, at 10uM. The format is cell-based. Also noted: test concentration 10 uM, cell line HepG2-A16-CD81EGFP. As to conditions: human, HepG2-A16-CD81EGFP cells; read-out: INHIBITION
The method, boiled down:
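Uninfected HepG2-A16-CD81EGFP cells, 3 × 10^3 per well, 1536-well, plated on prespotted compound at 10 μM final, parasite-free screening media added to match infected plates; puromycin 10 μM positive, DMSO 0.5% negative; run in parallel with 48 h PbLuc assay at 37 °C, 5% CO2; viability by CellTiter-Glo luminescence, normalized to controls.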
For `O=C(NC[C@H]1COCc2nc3cc(F)ccc3n21)c1cccnc1`, the cytotoxicity at 10 µM was -1.23%.
In the case of `CN1CCC(N2CCC[C@H]2c2nc(-c3cncnc3N)no2)CC1`, the cytotoxicity at 10 µM is -5.33%.
In the case of `Cc1cccc2c1nc1n2[C@@H](CNC(=O)c2cncnc2)COC1` it was 1.53%; in that of `Cc1nnc(NC(=O)CSCc2cc(=O)n3ccccc3n2)s1`, 1.5%; in that of `COc1cc2c(cc1OC)C(=O)C(Sc1nnc(C)o1)C2` (stereo unspecified), 0.372%.
The figure for `Cc1cc(C)c(S(=O)(=O)Nc2c(C)nc(N3CCCC3)nc2C)cc1C` is 3.62%; for `CCOCC1C[C@@H]2OCCN(C(=O)c3ccc[nH]3)[C@H]2C1` (stereo partly specified) it is -1.86%.
Take `CN1C(=O)CC2(CCN(S(=O)(=O)N(C)C)CC2)c2ccccc21`: the cytotoxicity at 10 µM amounted to 0.688%.
With `CN(C)CCCNC(=O)c1ccccc1NC(=O)c1cc(Cl)ccc1Cl`, the cytotoxicity at 10 µM was -17%.
Turning to `CCC(=O)N1CCN(c2nc(C)nc3c(C)nn(C)c23)CC1`, the cytotoxicity at 10 µM was found to be 12.4%.
Take `CC(=O)Nc1ncc(S(=O)(=O)Nc2cccc(C)c2)s1`: the cytotoxicity at 10 µM was 7.63%.
In the case of `N#Cc1cn[nH]c1NCc1cc(Br)ccc1O` it was -7.29%.
For the compound `CN(C)c1nccc(C2CCN(C3CCCCC3O)CC2)n1` (stereo unspecified), the cytotoxicity at 10 µM is 1.98%.
In the case of `O=S1(=O)NC2(CCCN(Cc3ccc(Cl)cc3)C2)COc2ccccc21` (stereo unspecified) it was 15.2%; in that of `O=C1Nc2ccccc2CC12CCCN2Cc1ccccn1` (stereo unspecified), -17.1%; in that of `CC(C)C(NC(=O)c1nc(N2CCOCC2)ncc1Cl)c1cccs1` (stereo unspecified), -44.3%.
For the compound `Cc1nc(-c2cccs2)ccc1C(=O)N1CCN(CCO)CC1`, the cytotoxicity at 10 µM was -56%.
With `CCC(=O)Nc1ccc(F)cc1OC`, the cytotoxicity at 10 µM is -26.1%.
For the compound `CC(C)c1noc(C(C)N2CCN(Cc3noc(C4CC4)n3)CC2)n1` (stereo unspecified), the cytotoxicity at 10 µM was 3.01%.
For the compound `CC(C(=O)Nc1cccc(F)c1)N(C)CCN1CCOCC1` (stereo unspecified), the cytotoxicity at 10 µM was -9.19%.
For `Cc1nn(C)c(C)c1S(=O)(=O)N(CC(N)=O)CC(C)C`, the cytotoxicity at 10 µM turned out to be 10.5%.
Consider `CS(=O)(=O)NCCNC(=O)C1(c2ccc(F)cc2)CC1`, for which the cytotoxicity at 10 µM came out at 1.93%.
With `O=C(CSc1ccc2c(c1)OCCO2)NS(=O)(=O)c1cc(F)ccc1F`, the cytotoxicity at 10 µM is -3.47%.
On to `Cc1cc(NC(C)C(=O)N2CCN(c3ncccn3)CC2)ccc1F` (stereo unspecified), for which the cytotoxicity at 10 µM was found to be 7.77%.
As to `Cc1ccc(OCC(=O)Nc2ncccc2OC(F)F)cc1`, the cytotoxicity at 10 µM came out at 6.42%.
For the compound `Cc1ccc(C(O)CNC(=O)c2cccnc2O)cc1` (stereo unspecified), the cytotoxicity at 10 µM came to 11%.
Turning to `Cc1n[nH]c(C2CN(C(=O)c3ccc(Cl)o3)CCO2)n1` (stereo unspecified), the cytotoxicity at 10 µM is -5.59%.
Regarding `CS(=O)(=O)NC1CCN(C(=O)CCn2cccn2)CC1`, the cytotoxicity at 10 µM was -7.74%.
Turning to `COCCCNS(=O)(=O)c1cc(C)sc1C`, the cytotoxicity at 10 µM was -11.6%.
Regarding `CCN(CC)S(=O)(=O)c1ccc(C(F)(F)F)cc1C#N`, the cytotoxicity at 10 µM is -13.4%.
In the case of `CC1CCN(C(=O)Cc2ccc(S(=O)(=O)C(F)F)cc2)CC1`, the cytotoxicity at 10 µM was determined as 2.98%.
As for `CCC(=O)NC1CCCN(Cc2ccc(NC(C)=O)cc2)C1` (stereo unspecified), the cytotoxicity at 10 µM is -47.9%.
Regarding `CS(=O)(=O)Cc1nc(CN2CC=C(c3ccccc3)CC2)cs1`, the cytotoxicity at 10 µM stood at 5.27%.
Regarding `NC(=O)C1Cn2ccnc2C2(CCN(C(=O)c3ccncc3)CC2)O1` (stereo unspecified), the cytotoxicity at 10 µM is -103%.
In the case of `Cc1nc(CN2Cc3cn(C)nc3C(COCC3CC3)C2)cs1` (stereo unspecified), the cytotoxicity at 10 µM is -68.9%.
With `CO[C@@H]1CCN(S(=O)(=O)c2cccs2)[C@H]1Cc1ccccc1`, the cytotoxicity at 10 µM was -78%.
As to `CN(C)C(=O)NC1COC2(CCN(Cc3ccco3)CC2)C1` (stereo unspecified), the cytotoxicity at 10 µM is -72.4%.
Turning to `CC(=O)N1CCCC2(C1)CN(C(=O)c1ccncc1)CCO2` (stereo unspecified), the cytotoxicity at 10 µM is -78.7%.
For `CNC(=O)[C@@]12CCO[C@@H]1CCN(S(=O)(=O)c1cccc(F)c1)C2`, the cytotoxicity at 10 µM is -73.8%.
For the compound `COCCN1CCC12CCN(C(=O)c1ccc3[nH]ccc3c1)C2` (stereo unspecified), the cytotoxicity at 10 µM was -82.6%.
For `CCOC1COC2(CCN(S(=O)(=O)c3cccc(C)c3)CC2)C1` (stereo unspecified), the cytotoxicity at 10 µM was -79.8%.
Take `Cc1cccc(N2CCN(CCC(=O)NCc3cccnc3)CC2)c1`: the cytotoxicity at 10 µM is -9.2%.
As to `C[C@H](NC(=O)c1cnc(-c2ccccc2)nc1O)C(N)=O`, the cytotoxicity at 10 µM was determined as 7.06%.
Take `Oc1cc(CN2CCC(O)(Cn3ccnc3)CC2)nc2c(Cl)cccc12`: the cytotoxicity at 10 µM was -60.8%.
As for `COc1ncc(-c2ccc(O)cc2)c(OC)n1`, the cytotoxicity at 10 µM is -2.42%.
The figure for `Cc1ccc(CN(Cc2ccccn2)C(=O)C2CCCCCN2C)s1` (stereo unspecified) is -20.2%.
With `CN(Cc1ccncn1)C(=O)c1cccc(CCC(C)(C)O)c1`, the cytotoxicity at 10 µM was -4.27%.
The figure for `CN(Cc1nc(Cc2cccc(C(F)(F)F)c2)no1)C(C1CC1)C1CC1` is 0.92%; for `NCC1Cc2cccc(-c3ccc(O)c(F)c3)c2O1` (stereo unspecified) it is -40.2%; for `CN(Cc1cnc(N)nc1)C(=O)c1coc(COc2ccccc2)n1` it is 1.58%.
Regarding `CCOc1cccc(CN2CCCn3nc(CNS(C)(=O)=O)cc3C2)c1`, the cytotoxicity at 10 µM is -4.01%.
With `COc1cccc2c1OCCCN(c1nc(N)nc3c1CCNC3)C2`, the cytotoxicity at 10 µM amounted to 0.944%.
For `COCC(=O)N1CCCC1c1ccc(C(=O)NCCN2CCCCC2)s1` (stereo unspecified), the cytotoxicity at 10 µM stood at 4.26%.
Turning to `O=C(c1cccnc1)N1CCC(Oc2cccc(C(F)(F)F)c2)CC1`, the cytotoxicity at 10 µM amounted to 7.19%.
In the case of `Cc1nc(-c2c(-c3ccccc3)ncn2CCCN2CCOCC2)c[nH]1`, the cytotoxicity at 10 µM is -6.76%.
For the compound `Cc1cnn(CC(=O)N2CCC3(CCC(=O)N(CC(C)O)C3)CC2)c1` (stereo unspecified), the cytotoxicity at 10 µM was 3.05%.
With `CCn1cnnc1C1CCN(C(=O)c2cnc(C)s2)CC1`, the cytotoxicity at 10 µM was -8.45%.
On to `c1cn(-c2ccc(CN3CCOC(Cn4cncn4)C3)cc2)cn1` (stereo unspecified), for which the cytotoxicity at 10 µM came out at 1.25%.
Take `Cc1nn(-c2ccccc2)cc1C(=O)N1CCCC(n2ccnc2C)C1` (stereo unspecified): the cytotoxicity at 10 µM is -3.11%.
For `Cc1ncccc1-c1cc2cccnc2n1CCCNC(=O)C(C)(C)C`, the cytotoxicity at 10 µM was 12.8%.
For `CCN(C(=O)c1ccc2nnc(C3CCN(C)C3)n2c1)C(C)C` (stereo unspecified), the cytotoxicity at 10 µM is -112%.
For `c1cncc(CN2CCN3C[C@H](Oc4cncnc4)C[C@H]3C2)c1`, the cytotoxicity at 10 µM is -100%.
The figure for `Cc1cccc(CN2CCCC3(CCN(CC(=O)N(C)C)C3=O)C2)n1` (stereo unspecified) is -119%; for `COC(=O)CN1CC2(CCNCC2)COc2ccccc2S1(=O)=O` it is -11.7%; for `Cc1nnc([C@]23COC[C@H]2CN(Cc2cccs2)C3)o1` it is -3.34%.
In the case of `c1ccc(NCc2cnc3n2CCN(CC2CCOC2)CC3)nc1` (stereo unspecified) it was -76.5%; in that of `O=C(NC1CC2(CCN(CCO)CC2)c2ccccc21)c1ccsc1` (stereo unspecified), -14.2%; in that of `O=C(c1ccncc1)N1CCc2ncnc(C3CC3)c2CC1`, -75.6%.
As for `Cc1ccc(N2CCN(CC3CC3)C3(CCN(C(C)C)CC3)C2=O)cn1`, the cytotoxicity at 10 µM is 16%.
With `O=C(O)c1cnc2c(Br)cccc2c1O`, the cytotoxicity at 10 µM was 15.5%.
With `N#Cc1ccccc1C(=O)N1C[C@@H]2CC[C@H]1CN(Cc1ccccc1)C2`, the cytotoxicity at 10 µM came to 1.43%.
